Data reported in ChEMBL document CHEMBL2311485, “Chemical and microbial semi-synthesis of tetrahydroprotoberberines as inhibitors on tissue factor procoagulant activity” (Bioorg Med Chem, 2013).

Biological target: Tissue factor (Homo sapiens, UniProt P13726)
Test: Inhibition of tissue factor procoagulant activity in LPS-stimulated human THP1 cells preincubated for 1 hr before LPS addition measured after 5 hrs
Type: cell-based, THP-1
Summary of the method: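 THP-1 cells grown in RPMI-1640 with 10% heat-inactivated FCS, 37 °C, 5% CO2. Cells at 1 × 10⁶/mL pretreated 1 h with compound or 0.1% DMSO vehicle, then given 500 ng/mL LPS for 5 h. Cells were pelleted, resuspended, frozen/thawed three times, and the lysate incubated with prothrombin complex plus CaCl₂ (pH 7.3) 15 min at 37 °C. Factor Xa chromogenic substrate (0.5 mM) with EDTA was added and A405 read.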

Tissue factor, sequence (P13726 whole entry): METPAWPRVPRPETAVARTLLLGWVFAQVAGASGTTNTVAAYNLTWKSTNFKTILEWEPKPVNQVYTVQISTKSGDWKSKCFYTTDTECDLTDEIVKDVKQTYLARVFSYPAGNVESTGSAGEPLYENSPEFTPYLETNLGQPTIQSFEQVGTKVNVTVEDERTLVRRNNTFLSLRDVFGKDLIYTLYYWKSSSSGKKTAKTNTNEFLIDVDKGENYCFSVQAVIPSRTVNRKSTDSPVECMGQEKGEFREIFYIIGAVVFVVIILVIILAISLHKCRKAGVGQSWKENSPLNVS

## COc1cc2c(cc1O)[C@@H]1Cc3ccc(O)c(OC)c3CN1CC2 [STEPHOLIDINE]
  IC50: 105 nM
